Calls of active or inactive are those of the source. The calls are words filed in the database; no cut-off is given here.
Tests used:
[1] = target: T1, Ectonucleotide pyrophosphatase/phosphodiesterase family member 1 (Homo sapiens) (UniProt P22413); experiment: Inhibition of NPP1 in human HTB-85 cells using pNP-TMP as substrate at 100 uM after 20 mins […]; assay type: cell-based
T1 sequence (whole entry): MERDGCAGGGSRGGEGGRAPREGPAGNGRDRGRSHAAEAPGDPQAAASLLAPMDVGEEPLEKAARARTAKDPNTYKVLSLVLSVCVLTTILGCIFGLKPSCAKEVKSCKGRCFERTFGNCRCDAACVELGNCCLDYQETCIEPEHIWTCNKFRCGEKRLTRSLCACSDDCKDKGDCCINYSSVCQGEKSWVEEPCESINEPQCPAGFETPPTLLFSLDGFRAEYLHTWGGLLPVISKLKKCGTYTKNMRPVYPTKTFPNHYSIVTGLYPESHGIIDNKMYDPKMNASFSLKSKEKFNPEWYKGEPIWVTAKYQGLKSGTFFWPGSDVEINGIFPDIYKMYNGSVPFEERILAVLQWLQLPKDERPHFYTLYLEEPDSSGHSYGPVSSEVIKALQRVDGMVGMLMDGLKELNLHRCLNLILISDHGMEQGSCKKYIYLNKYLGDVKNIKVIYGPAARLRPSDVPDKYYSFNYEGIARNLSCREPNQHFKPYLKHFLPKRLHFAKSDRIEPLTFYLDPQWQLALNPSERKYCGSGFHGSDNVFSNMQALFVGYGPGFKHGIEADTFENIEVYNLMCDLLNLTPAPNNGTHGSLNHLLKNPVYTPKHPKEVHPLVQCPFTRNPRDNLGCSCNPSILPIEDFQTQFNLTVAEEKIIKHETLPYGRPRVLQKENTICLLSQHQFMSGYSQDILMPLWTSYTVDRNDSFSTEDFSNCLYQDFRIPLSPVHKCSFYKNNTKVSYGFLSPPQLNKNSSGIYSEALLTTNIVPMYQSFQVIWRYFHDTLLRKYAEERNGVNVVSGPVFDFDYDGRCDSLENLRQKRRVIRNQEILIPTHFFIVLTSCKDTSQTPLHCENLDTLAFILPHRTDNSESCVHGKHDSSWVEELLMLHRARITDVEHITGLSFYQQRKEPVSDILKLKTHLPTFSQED
How it was run: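 Assay on intact human osteocarcinoma HTB-85 (SaOS-2) cells as native NPP1 source, in 0.5 mL incubation mixture. pNP-TMP is added to 100 μM final with inhibitor at 100 μM. After 20 min, p-nitrophenol is read at 410 nm. Substrate alone is set as 100%. Three experiments in triplicate.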

[2] = target: T1, Ectonucleotide pyrophosphatase/phosphodiesterase family member 1 (Homo sapiens); experiment: Inhibition of human NPP1 using pNP-TMP as substrate at 100 uM after 20 mins by reversed-phase HPLC analysis
[3] = target: T2, Ectonucleoside triphosphate diphosphohydrolase 2 (Homo sapiens) (UniProt Q9Y5L3); experiment: Inhibition of human NTPDase-2 using ATP as substrate assessed as inorganic phosphate release at 100 uM after 15 mins relative to control
T2 sequence (whole entry): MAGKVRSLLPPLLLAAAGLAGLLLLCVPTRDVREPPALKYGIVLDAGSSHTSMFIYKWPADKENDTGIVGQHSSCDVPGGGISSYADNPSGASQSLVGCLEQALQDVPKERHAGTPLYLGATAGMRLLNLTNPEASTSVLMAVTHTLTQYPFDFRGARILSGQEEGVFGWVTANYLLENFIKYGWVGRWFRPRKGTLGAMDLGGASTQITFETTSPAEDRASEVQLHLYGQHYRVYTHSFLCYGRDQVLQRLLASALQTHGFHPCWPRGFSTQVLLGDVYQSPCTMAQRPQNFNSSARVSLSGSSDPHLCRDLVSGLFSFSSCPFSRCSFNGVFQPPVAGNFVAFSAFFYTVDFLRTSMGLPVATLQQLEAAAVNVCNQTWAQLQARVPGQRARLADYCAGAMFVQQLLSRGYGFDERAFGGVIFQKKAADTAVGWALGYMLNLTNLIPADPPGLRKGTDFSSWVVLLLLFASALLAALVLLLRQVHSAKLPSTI
How it was run: (§1)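 Protein extracts are from COS-7 cells transiently transfected with human NTPDase1, 2, 3 or 8. Extract is preincubated for 3 min at 37 °C in Tris–Ringer buffer (pH 7.3). […] Three experiments in triplicate.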

[4] = target: T3, Ectonucleoside triphosphate diphosphohydrolase 8 (Homo sapiens) (UniProt Q5MY95); experiment: Inhibition of human NTPDase-8 using ATP as substrate assessed as inorganic phosphate release at 100 uM after 15 mins relative to control; how it was run: as §1
T3 sequence (whole entry): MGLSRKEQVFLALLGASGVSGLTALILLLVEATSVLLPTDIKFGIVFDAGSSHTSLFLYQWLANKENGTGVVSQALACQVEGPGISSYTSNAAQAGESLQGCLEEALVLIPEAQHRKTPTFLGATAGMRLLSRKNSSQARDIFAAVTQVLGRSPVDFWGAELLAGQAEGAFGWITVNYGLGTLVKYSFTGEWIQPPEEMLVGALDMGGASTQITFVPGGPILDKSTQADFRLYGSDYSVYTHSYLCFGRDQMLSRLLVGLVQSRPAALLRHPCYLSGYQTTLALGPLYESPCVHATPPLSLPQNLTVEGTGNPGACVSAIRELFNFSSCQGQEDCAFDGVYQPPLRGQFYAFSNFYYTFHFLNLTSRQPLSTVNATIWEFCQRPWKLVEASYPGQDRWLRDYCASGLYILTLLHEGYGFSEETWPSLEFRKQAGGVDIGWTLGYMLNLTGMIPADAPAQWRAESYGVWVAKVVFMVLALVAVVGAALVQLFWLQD

[5] = target: T4, Ectonucleoside triphosphate diphosphohydrolase 3 (Homo sapiens) (UniProt O75355); experiment: Inhibition of human NTPDase-3 using ATP as substrate assessed as inorganic phosphate release at 100 uM after 15 mins relative to control; how it was run: as §1
T4 sequence (whole entry): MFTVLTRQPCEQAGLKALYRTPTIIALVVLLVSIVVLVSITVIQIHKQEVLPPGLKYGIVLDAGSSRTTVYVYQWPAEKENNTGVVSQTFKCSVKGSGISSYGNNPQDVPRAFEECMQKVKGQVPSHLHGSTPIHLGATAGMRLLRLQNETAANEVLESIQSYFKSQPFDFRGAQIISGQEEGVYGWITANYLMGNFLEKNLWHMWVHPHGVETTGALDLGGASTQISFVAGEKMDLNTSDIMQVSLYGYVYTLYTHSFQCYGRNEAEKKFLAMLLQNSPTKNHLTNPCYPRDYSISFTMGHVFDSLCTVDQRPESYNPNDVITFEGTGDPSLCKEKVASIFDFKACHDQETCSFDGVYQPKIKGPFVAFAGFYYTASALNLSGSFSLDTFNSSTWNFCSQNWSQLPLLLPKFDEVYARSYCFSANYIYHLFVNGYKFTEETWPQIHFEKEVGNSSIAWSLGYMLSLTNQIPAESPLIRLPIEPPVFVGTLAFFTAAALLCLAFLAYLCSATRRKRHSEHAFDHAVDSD

Compound: Nc1ncnc2c1ncn2[C@@H]1O[C@H](CO[P@@](O)(=S)OP(=O)(O)CP(=O)(O)O)[C@@H](O)[C@H]1O
- inhibition [1]: Active
- inhibition [2]: > 90%
- inhibition [3]: 12.7%
- inhibition [4]: 1.5%
- inhibition [5]: 24%

Compound: Nc1ncnc2c1ncn2[C@@H]1O[C@H](COP(=O)(O)CP(=O)(O)OP(O)(O)=S)[C@@H](O)[C@H]1O
- inhibition [1]: Active
- inhibition [2]: > 90%
- inhibition [3]: 16.3%
- inhibition [4]: 7%
- inhibition [5]: 40.2%

Compound: Nc1ncnc2c1ncn2[C@@H]1O[C@H](CO[P@](O)(=S)OP(=O)(O)CP(=O)(O)O)[C@@H](O)[C@H]1O
- inhibition [1]: Active
- inhibition [2]: > 90%
- inhibition [3]: 15.4%
- inhibition [4]: 0.5%
- inhibition [5]: 26.8%

Compound: Nc1ncnc2c1ncn2[C@@H]1O[C@H](CO[P@@](O)(=S)OP(=O)(O)C(Cl)(Cl)P(=O)(O)O)[C@@H](O)[C@H]1O
- inhibition [1]: Active
- inhibition [2]: > 90%
- inhibition [3]: 9.9%
- inhibition [4]: 0.5%
- inhibition [5]: 18.7%

Compound: Nc1ncnc2c1ncn2[C@@H]1O[C@H](CO[P@](O)(=S)OP(=O)(O)C(Cl)(Cl)P(=O)(O)O)[C@@H](O)[C@H]1O
- inhibition [1]: Active
- inhibition [2]: > 90%
- inhibition [3]: 11.2%
- inhibition [4]: 4.9%
- inhibition [5]: 21.8%
